Unmarked numbers belong to inactive results. Calls of active or inactive are those of the source. The rule behind the calls is not given here.

This assay is described as follows: Hsp70 transcriptional activators, SAR follow-up, cell-based, HeLa, Hsp70 promoter luciferase, luminescence (AID 651950). Particulars: HeLa hsp70.1pr-luc reporter; at 99 µM (top of the series). The procedure, abridged:
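detection: luciferase luminescence; read-out: % activation relative to DMSO and MG132 controls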
Turning to `O=[N+]([O-])c1c(Nc2ccc(Cl)cc2)cc(Cl)c2nonc12`, the activation was -0.9% (active).

Take `O=C1NC(=O)N(c2cccc(Cl)c2)C(=O)/C1=C\C=C\c1ccccc1`: the activation is -0.7% (active).

Take `O=C1/C(=C/c2ccncc2)CCC/C1=C\c1ccncc1`: the activation was -1.1% (active).

Take `O=C1NC(=O)N(c2cccc(Br)c2)C(=O)/C1=C/C=C/c1ccccc1`: the activation is -0.8% (active).

Take `O=c1c([N+](=O)[O-])c(Cl)c2ccccc2n1Cc1ccccc1`: the activation is -0.4%.

Regarding `COc1cc(C(=O)/C(=C/c2cccnc2)c2nc3ccccc3o2)cc(OC)c1OC`, the activation was -1.5%.

For `COc1cccc(N2C(=O)NC(=O)/C(=C/C=C/c3ccccc3[N+](=O)[O-])C2=O)c1`, the activation was -1.6%.

These data come from PubChem BioAssay AID651950 (The Scripps Research Institute Molecular Screening Center, 2012).
